Shown is part of a subset that was picked to be rich in hits.
E-selectin induc – E-selectin induction on HUVECs. 0.37% of 260,000 active. HUVEC E-selectin immunofluorescence imaging; normalized: neutral wells 0, TNF-alpha wells 100. AID 686992. P16581. activation, % at 7.58 µM;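 active = mean E-selectin-positive cell signal at least 10% of the positive control, reached in at least 60% of replicates, without over 20% cell loss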
Target sequence (P16581 whole entry, looked up): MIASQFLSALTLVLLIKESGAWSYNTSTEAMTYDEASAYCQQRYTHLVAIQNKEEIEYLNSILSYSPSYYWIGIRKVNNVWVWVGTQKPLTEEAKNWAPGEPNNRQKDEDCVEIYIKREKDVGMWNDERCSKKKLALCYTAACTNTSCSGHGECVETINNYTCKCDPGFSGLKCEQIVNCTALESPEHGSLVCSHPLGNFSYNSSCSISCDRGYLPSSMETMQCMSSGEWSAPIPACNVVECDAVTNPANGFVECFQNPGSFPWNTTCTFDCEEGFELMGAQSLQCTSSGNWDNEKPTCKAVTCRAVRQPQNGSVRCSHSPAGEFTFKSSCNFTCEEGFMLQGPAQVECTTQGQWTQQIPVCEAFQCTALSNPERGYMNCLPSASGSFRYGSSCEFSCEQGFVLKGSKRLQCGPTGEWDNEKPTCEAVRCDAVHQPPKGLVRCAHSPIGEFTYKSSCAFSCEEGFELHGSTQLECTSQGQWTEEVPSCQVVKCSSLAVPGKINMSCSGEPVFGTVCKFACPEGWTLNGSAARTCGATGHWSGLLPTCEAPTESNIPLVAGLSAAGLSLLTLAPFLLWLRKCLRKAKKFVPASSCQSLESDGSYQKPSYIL
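Read-out: % PE-positive cells | Test system: HUVEC | Doses: One compound dose added by pin transfer | Buffer or medium: EGM-2 over gelatin coat | Signal: Immunofluorescence imaging | Benchmarks: TNF-alpha, DMSO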
* marks the source's active call; other numbers are inactive results; ! = not active in a repeat.

SMILES	E-selectin induc
Cc1ccccc1C(=O)N1CCC(C(=O)NN2C(=O)NC3(CCCCC3)C2=O)CC1	264*
CNC(=O)C[C@@H]1CC[C@@H]2[C@H](COc3ccc(NC(=O)c4ccccc4OC)cc3C(=O)N2C)O1	0
C[C@@H]1CCCCO[C@H](CN(C)C(=O)C2CCCCC2)[C@H](C)CN([C@H](C)CO)C(=O)c2cc(NS(=O)(=O)c3ccccc3)ccc2O1	0
CC(C)CC#Cc1ccc2c(c1)O[C@@H](CN(C)C(=O)c1ccccc1)[C@@H](C)CN([C@H](C)CO)S2(=O)=O	0
C[C@@H]1CN([C@@H](C)CO)C(=O)c2cccc(NS(=O)(=O)c3ccc(Cl)cc3)c2O[C@H]1CN(C)C(=O)Nc1ccc2c(c1)OCO2	98*
Cc1ccc(C(=O)NC(=S)Nc2ccc(CN3CCCCC3)cc2)c(C)c1	26*
COc1ccccc1C1c2[nH]c3ccccc3c2C[C@H]2C(=O)N(C3CCN(Cc4ccccc4)CC3)CC(=O)N12 (some centres not stated)	0
Cc1ccc(S(=O)(=O)Nc2cccc3c2O[C@@H](CN(C)C(=O)Nc2c(C)noc2C)[C@H](C)CN([C@@H](C)CO)C3=O)cc1	0
COc1ccc(S(=O)(=O)N(C)C[C@@H]2Oc3ccc(NC(=O)c4ccncc4)cc3C(=O)N([C@H](C)CO)C[C@H]2C)cc1	28*
C[C@H](CO)N1C[C@H](C)[C@H](CN(C)C(=O)Nc2ccccc2)Oc2ccc(NC(=O)Cc3ccccc3)cc2CC1=O	0
CC(C)CC#Cc1cnc2c(c1)C(=O)N([C@@H](C)CO)C[C@@H](C)[C@@H](CN(C)C(=O)CCN1CCCCC1)O2	1
COc1ccc(NC(=O)N(C)C[C@@H]2Oc3ccc(NC(=O)c4ccncc4)cc3CC(=O)N([C@@H](C)CO)C[C@H]2C)cc1	72*
O=C(C[C@H]1CC[C@H]2[C@@H](COC[C@@H](O)CN2Cc2ccc3c(c2)OCO3)O1)Nc1ccc(-c2ccccc2)cc1	0
COc1ccc(-c2cnc3c(c2)C(=O)N([C@H](C)CO)C[C@H](C)[C@H](CN(C)Cc2ccc(C(=O)O)cc2)O3)cc1	0
C[C@H]1CN([C@@H](C)CO)C(=O)c2cc(N(C)C)ccc2O[C@@H]1CN(C)S(=O)(=O)c1cn(C)cn1	-3
CNC[C@@H]1OCCCC[C@H](C)Oc2ccc(N(C)C)cc2C(=O)N([C@H](C)CO)C[C@@H]1C	-1
O=C(COC(=O)c1cccc(-n2cnnn2)c1)c1ccc(F)cc1	2
C[C@H](CO)N1C[C@H](C)[C@@H](CN(C)Cc2ccncc2)Oc2c(NS(C)(=O)=O)cccc2C1=O	9
COc1ccc(/C=C/C(=O)Nc2ccc(-c3nnc4n3CCCCC4)cc2)c(OC)c1	-3
COc1ccc(CN(C)C[C@@H]2Oc3ccc(NC(=O)CCN4CCOCC4)cc3C(=O)N([C@H](C)CO)C[C@@H]2C)cc1	0
O=C(CN1C(=O)NC2(CCCC2)C1=O)Nc1cc(S(=O)(=O)N2CCOCC2)ccc1OCC(F)(F)F	0
COc1ccc(NC(=O)N(C)C[C@@H]2OCCCC[C@H](C)Oc3ccc(NC(=O)CCC(F)(F)F)cc3C(=O)N([C@H](C)CO)C[C@@H]2C)cc1	0
CC(C)NC(=O)N[C@@H]1CC[C@H](CC(=O)NCc2ccc(Oc3ccccc3)cc2)O[C@@H]1CO	-1
C[C@H](CO)N1C[C@H](C)[C@@H](CN(C)C(=O)Nc2ccc(C(F)(F)F)cc2)Oc2c(NC(=O)Nc3ccc4c(c3)OCO4)cccc2C1=O	1
CCCC(=O)Nc1ccc2c(c1)C(=O)N(C)C[C@H](OC)[C@H](C)CN(Cc1cncnc1)[C@@H](C)CO2	1
SMILES	E-selectin induc
Cc1ccc(NC(=O)C2CCN(C(=O)c3ccccc3C)CC2)cc1	15
Cc1noc(C)c1NC(=O)N(C)C[C@@H]1Oc2ccc(NC(=O)c3ccncc3)cc2C(=O)N([C@H](C)CO)C[C@H]1C	354*
C[C@@H]1CN([C@H](C)CO)C(=O)c2cc(NS(=O)(=O)c3ccc(F)cc3)ccc2O[C@@H](C)CCCCO[C@@H]1CN(C)S(C)(=O)=O	44*
CC(C)(C)c1ccc(NC(=O)N2CCCN(c3ccc([N+](=O)[O-])cn3)CC2)cc1	76*
Cc1ccc(S(=O)(=O)Nc2cc(-c3ccc(Cl)cc3)nn2C)cc1	3
O=S(=O)(c1ccccc1F)N1CC[C@@H]2[C@H]1c1cc(-c3ccc(F)cc3)ccc1N[C@@H]2CO	-1
C[C@@H]1CN([C@H](C)CO)C(=O)c2cc(NS(=O)(=O)c3cccs3)ccc2O[C@@H]1CN(C)S(C)(=O)=O	-6
O=C(NCCNC(=O)c1ccccn1)c1ccc(F)cc1	0
O=C(Nc1ccc(C(F)(F)F)cc1)N[C@H]1CC[C@@H](CCn2cc(C3(O)CCCC3)nn2)O[C@@H]1CO	0
COc1ccc(NC(=O)N(C)C[C@@H]2Oc3ccc(NC(=O)Cc4ccccc4)cc3CC(=O)N([C@H](C)CO)C[C@H]2C)cc1	336*
N#Cc1ccc(-c2ccc3c(c2)[C@H]2[C@H](CCN2S(=O)(=O)c2ccccc2F)[C@@H](CO)N3)cc1	0
CCCNC(=O)N1[C@H](CO)[C@@H]2c3ccccc3N(C(=O)c3cccnc3)C[C@@H]21	0
C[C@@H]1CN([C@@H](C)CO)C(=O)c2cc(NS(=O)(=O)c3ccc(Cl)cc3)ccc2O[C@H]1CN(C)C(=O)Nc1ccccc1	-14
COc1ccc(-c2ccc([C@H]3[C@@H](CO)N4CCCCN(S(=O)(=O)c5cccs5)C[C@@H]34)cc2)cc1	0
C[C@@H]1CN([C@@H](C)CO)C(=O)c2cc(C#CC3CC3)cnc2O[C@@H]1CN(C)Cc1ccccc1C(=O)O	0
COc1ccc(C#Cc2ccc3c(c2)O[C@@H](CN(C)C(=O)Nc2cccc(OC)c2)[C@@H](C)CN([C@H](C)CO)S3(=O)=O)cc1	0
C[C@H](CO)N1C[C@H](C)[C@@H](CN(C)Cc2ccncc2)Oc2ccc(NC(=O)Nc3ccc(F)cc3)cc2CC1=O	-4
O=C(c1ccco1)N1CCN(C(=O)c2ccc(CS(=O)c3ccc(Br)cc3)o2)CC1 (configuration not stated)	0
Cc1noc(C)c1NC(=O)Nc1ccc2c(c1)C(=O)N([C@H](C)CO)C[C@@H](C)[C@@H](CN(C)Cc1ccc(Cl)c(Cl)c1)O2	-5
C[C@H](CO)N1C[C@H](C)[C@@H](CN(C)C(=O)C2CCCCC2)OCCCC[C@H](C)Oc2ccc(NS(=O)(=O)c3ccccc3)cc2C1=O	0
COc1ccc(S(=O)(=O)Nc2ccc3c(c2)C(=O)N([C@H](C)CO)C[C@@H](C)[C@@H](CN(C)S(C)(=O)=O)O3)cc1	-2
Cc1cccc(-c2ccc([C@H]3[C@H](CO)N4CCCCN(Cc5cncnc5)C[C@@H]34)cc2)c1	0
COc1ccc(S(=O)(=O)Nc2ccc3c(c2)C(=O)N([C@@H](C)CO)C[C@@H](C)[C@@H](CN(C)Cc2ccc(Cl)c(Cl)c2)O3)cc1	42*
Cc1nc2cc(NC(=O)NCCCO)ccc2o1	0

Screens deposited in PubChem by Broad Institute.
